Tests used:
[1] = target: Melanin-concentrating hormone receptor 1 (Homo sapiens, UniProt Q99705); test: Displacement of Eu-labeled MCH from human MCH-R1 expressed in CHO by time-resolved fluorometric assay
Summary of the method: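 Competitive binding on membranes from CHO cells expressing human MCH-R1, with Eu-labeled MCH as tracer and time-resolved fluorometric read-out. IC50 values are means of at least two measurements.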

[2] = target: Voltage-gated inwardly rectifying potassium channel KCNH2 (Homo sapiens, UniProt Q12809); test: Inhibition hERG by patch clamp method
Chain of Voltage-gated inwardly rectifying potassium channel KCNH2 (Q12809 whole entry): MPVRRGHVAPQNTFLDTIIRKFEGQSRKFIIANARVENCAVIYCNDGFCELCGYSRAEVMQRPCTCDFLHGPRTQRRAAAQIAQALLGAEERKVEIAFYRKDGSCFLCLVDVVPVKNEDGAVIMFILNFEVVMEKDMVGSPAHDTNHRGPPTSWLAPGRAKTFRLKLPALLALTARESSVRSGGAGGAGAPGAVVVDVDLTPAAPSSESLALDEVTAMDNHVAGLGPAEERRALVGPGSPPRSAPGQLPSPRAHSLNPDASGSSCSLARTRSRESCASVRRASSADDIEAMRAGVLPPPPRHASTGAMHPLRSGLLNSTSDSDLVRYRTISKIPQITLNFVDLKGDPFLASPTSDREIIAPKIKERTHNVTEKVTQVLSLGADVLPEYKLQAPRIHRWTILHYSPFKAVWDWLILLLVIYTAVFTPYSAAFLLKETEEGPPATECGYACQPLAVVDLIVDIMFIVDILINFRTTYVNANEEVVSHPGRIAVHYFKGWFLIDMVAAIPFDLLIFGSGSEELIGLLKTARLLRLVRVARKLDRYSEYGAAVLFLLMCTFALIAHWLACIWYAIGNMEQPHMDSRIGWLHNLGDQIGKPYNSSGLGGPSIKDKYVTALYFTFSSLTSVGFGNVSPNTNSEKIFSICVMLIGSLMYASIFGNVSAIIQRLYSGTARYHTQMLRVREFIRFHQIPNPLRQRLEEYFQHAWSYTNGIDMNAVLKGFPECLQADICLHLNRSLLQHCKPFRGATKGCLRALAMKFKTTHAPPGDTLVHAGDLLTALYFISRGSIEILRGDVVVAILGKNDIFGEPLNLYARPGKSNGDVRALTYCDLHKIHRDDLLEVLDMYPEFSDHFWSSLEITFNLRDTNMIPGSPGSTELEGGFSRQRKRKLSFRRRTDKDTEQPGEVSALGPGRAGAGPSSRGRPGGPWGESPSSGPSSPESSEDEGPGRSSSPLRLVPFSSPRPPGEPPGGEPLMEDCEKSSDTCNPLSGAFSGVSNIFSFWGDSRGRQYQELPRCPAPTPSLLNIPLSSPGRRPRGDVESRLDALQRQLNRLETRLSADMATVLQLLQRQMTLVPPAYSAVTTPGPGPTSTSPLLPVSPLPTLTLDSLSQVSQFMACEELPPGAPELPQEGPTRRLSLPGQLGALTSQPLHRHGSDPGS

[3] = Metabolic stability in rat liver microsomes after 30 mins; format: ADME, Microsome; conditions: read-out: Stability
[4] = Drug level in rat brain at 10 mg/kg, po at 3 hrs; format: ADME, organism-based; design: dose 10 mg/kg, route oral; conditions: read-out: Drug uptake
Summary of the method: (§1)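 SD rats were given 10 mg/kg orally, and concentrations were measured 3 h after dosing. Values are means of n = 3 rats.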

[5] = Oral bioavailability in rat at 10 mg/kg; format: ADME, organism-based; conditions: in vivo
Summary of the method: (§2)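 Rats received 10 mg/kg by both intravenous and oral routes, n = 3.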

[6] = Half life in rat at 10 mg/kg, iv and po; format: ADME, organism-based; design: dose 10 mg/kg, route oral; conditions: in vivo; summary of the method: as §2
[7] = Plasma concentration in rat at 10 mg/kg, po at 3 hrs; format: ADME, organism-based; design: dose 10 mg/kg, route oral; summary of the method: as §1
[8] = Metabolic stability in human liver microsomes after 30 mins; format: ADME, Microsome; conditions: read-out: Stability
[9] = Clearance in rat at 10 mg/kg, iv; format: ADME, organism-based; design: dose 10 mg/kg, route intravenous; conditions: in vivo; summary of the method: as §2
Rattus norvegicus = test: Volume of distribution at steady state in rat at 10 mg/kg, iv and po; format: ADME, organism-based; design: dose 10 mg/kg, route oral; conditions: in vivo; summary of the method: as §2

Chain of Melanin-concentrating hormone receptor 1 (Q99705 whole entry): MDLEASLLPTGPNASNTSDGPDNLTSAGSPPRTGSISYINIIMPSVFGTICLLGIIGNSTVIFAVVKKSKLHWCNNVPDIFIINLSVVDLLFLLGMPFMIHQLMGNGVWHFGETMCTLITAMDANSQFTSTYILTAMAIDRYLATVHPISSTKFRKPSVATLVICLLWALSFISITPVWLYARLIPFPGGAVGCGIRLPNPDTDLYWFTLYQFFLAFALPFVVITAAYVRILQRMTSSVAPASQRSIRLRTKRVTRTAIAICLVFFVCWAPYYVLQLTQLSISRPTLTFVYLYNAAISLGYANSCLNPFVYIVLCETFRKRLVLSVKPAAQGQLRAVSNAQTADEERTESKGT

Work on CC(=O)Nc1cccc(C2CCN(CCCn3c(-c4ccc(C(C)C)cc4)nc4ccccc43)CC2)c1 yielded an IC50 [1] of 60 nM.

For CC(=O)Nc1ccccc1C1CCN(CCCn2c(-c3ccc(Cl)cc3)nc3ccccc32)CC1, the IC50 [1] was over 6000 nM.

With CC(=O)Nc1cccc(C2CCN(CCn3c(-c4ccccc4)nc4ccccc43)CC2)c1 the IC50 [1] was 10000 nM.

Molecule CCc1ccc(-c2nc3ccccc3n2CCCN2CCC(c3cccc(NC(C)=O)c3)CC2)cc1 has an IC50 [1] of 32 nM.

Work on CC(=O)Nc1cccc(C2CCN(CCCn3c(-c4cccc(C(F)(F)F)c4)nc4ccccc43)CC2)c1 yielded an IC50 [1] of 30 nM.

For CC(=O)Nc1ccc(C2CCN(CCCn3c(-c4ccc(Cl)cc4)nc4ccccc43)CC2)cc1, the IC50 [1] was 5380 nM.

In the case of CC(=O)Nc1cccc(C2CCN(CCCn3c(-c4ccc(Cl)cc4)nc4ccccc43)CC2)c1, the IC50 [2] is reported as 3 nM, the remaining at 0.5 h [3] is reported as 98% and the concentration at 3 h [4] is reported as 160 ng/g. For the same molecule, the bioavailability [5] was 99%, the half-life [6] was 4.3 h and the concentration at 3 h [7] was 420 ng/mL. The remaining at 0.5 h [8] was 97%, the clearance [9] was 28.3 mL/min/kg and the Vdss (Rattus norvegicus) was 6 L/kg.

Cc1ccc(C(=O)Nc2cccc(C3CCN(CCCn4c(-c5ccc(Cl)cc5)nc5ccccc54)CC3)c2)cc1 gave an IC50 [1] of 300 nM.

For CC(=O)Nc1cccc(C2CCN(CCCn3c(-c4ccccc4C(F)(F)F)nc4ccccc43)CC2)c1, the IC50 [1] was 50 nM.

— ChEMBL document CHEMBL1759894, “Synthesis and SAR investigations of novel 2-arylbenzimidazole derivatives as melanin-concentrating hormone receptor 1 (MCH-R1) antagonists” (Bioorg Med Chem Lett, 2011)
